Data reported in ChEMBL document CHEMBL1156778, “Synthesis and structure-activity studies of biphenyl analogues of the tuberculosis drug (6S)-2-nitro-6-{[4-(trifluoromethoxy)benzyl]oxy}-6,7-dihydro-5H-imidazo[2,1-b][1,3]oxazine (PA-824)” (J Med Chem, 2010).
pIC50: −log10 of the molar value. Converted amounts (≈) assume the structure as drawn.

System: Mycobacterium tuberculosis
Assay: Antitubercular activity against Mycobacterium tuberculosis H37Rv infected in BALB/c mouse assessed as ratio of lung CFU for compound to lung CFU for PA-824 at 100 mg/kg, po daily for 5 days a week for 3 weeks
Type: functional
Conditions: not given

Compound	fold change (FC)
O=[N+]([O-])c1cn2c(n1)OC[C@@H](OCc1ccc(-c3ccc(OC(F)(F)F)cc3Cl)cc1)C2	23
O=[N+]([O-])c1cn2c(n1)OC[C@@H](OCc1ccc(-c3ccc(OC(F)(F)F)cc3F)cc1)C2	46
O=[N+]([O-])c1cn2c(n1)OC[C@@H](OCc1ccc(-c3ccc(Oc4ccccc4)cc3)cc1)C2	<0.01
O=[N+]([O-])c1cn2c(n1)OC[C@@H](OCc1ccc(-c3ccccc3OCCCO)cc1)C2	<0.01
O=[N+]([O-])c1cn2c(n1)OC[C@@H](OCc1ccc(-c3ccc(Cl)c(C(F)(F)F)c3)cc1)C2	7.7
O=[N+]([O-])c1cn2c(n1)OC[C@@H](OCc1ccc(-c3ccc(OC(F)F)cc3)cc1)C2	8.5
O=[N+]([O-])c1cn2c(n1)OC[C@@H](OCc1ccc(-c3ccc(CNc4ccccc4)cc3)cc1)C2	0.03

System: Vero
Assay: Cytotoxicity against african green monkey Vero cells after 72 hrs by MTS assay
Type: cell-based
Conditions: Chlorocebus sabaeus
In short: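 VERO cells (CCL-81), 72 h exposure, tetrazolium dye read-out.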

Compound	pIC50
O=[N+]([O-])c1cn2c(n1)OC[C@@H](OCc1ccc(-c3ccc(OC(F)(F)F)cc3Cl)cc1)C2	< 3.90
O=[N+]([O-])c1cn2c(n1)OC[C@@H](OCc1ccc(-c3ccc(OC(F)(F)F)cc3F)cc1)C2	< 3.90
O=[N+]([O-])c1cn2c(n1)OC[C@@H](OCc1ccc(-c3ccc(Oc4ccccc4)cc3)cc1)C2	< 3.90
O=[N+]([O-])c1cn2c(n1)OC[C@@H](OCc1ccc(-c3ccccc3OCCCO)cc1)C2	< 3.90
O=[N+]([O-])c1cn2c(n1)OC[C@@H](OCc1ccc(-c3ccc(Cl)c(C(F)(F)F)c3)cc1)C2	< 3.90
O=[N+]([O-])c1cn2c(n1)OC[C@@H](OCc1ccc(-c3ccc(OC(F)F)cc3)cc1)C2	< 3.90
O=[N+]([O-])c1cn2c(n1)OC[C@@H](OCc1ccc(-c3ccc(CNc4ccccc4)cc3)cc1)C2	< 3.90

System: not listed separately
Assay: Metabolic stability in pooled human liver microsomes assessed as compound remaining after 1 hr by LC-MS-MS
Type: ADME, Microsome
Conditions: read-out: Stability
In short: (§1)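 Test compound at 1 μM with pooled CD-1 mouse or human liver microsomes (0.5 mg/mL protein) and NADPH-regenerating system (3.3 mM MgCl2, 3.3 mM G6P, 0.4 U/mL G6PD, 1.3 mM NADP+) in 75 mM phosphate, pH 7.4, 0.5% DMSO, 37 °C. Stopped at 0 and 60 min with MeCN containing metoprolol internal standard. LC-MS/MS (ESI, SRM), duplicates. % remaining = 100 × mean peak-area ratio at 60 min / at 0 min.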

Compound	remaining at 1 h
O=[N+]([O-])c1cn2c(n1)OC[C@@H](OCc1ccc(-c3ccc(OC(F)(F)F)cc3Cl)cc1)C2	91%
O=[N+]([O-])c1cn2c(n1)OC[C@@H](OCc1ccc(-c3ccc(OC(F)(F)F)cc3F)cc1)C2	88%
O=[N+]([O-])c1cn2c(n1)OC[C@@H](OCc1ccc(-c3ccc(Oc4ccccc4)cc3)cc1)C2	22%
O=[N+]([O-])c1cn2c(n1)OC[C@@H](OCc1ccc(-c3ccccc3OCCCO)cc1)C2	59%
O=[N+]([O-])c1cn2c(n1)OC[C@@H](OCc1ccc(-c3ccc(Cl)c(C(F)(F)F)c3)cc1)C2	92%
O=[N+]([O-])c1cn2c(n1)OC[C@@H](OCc1ccc(-c3ccc(OC(F)F)cc3)cc1)C2	94%
O=[N+]([O-])c1cn2c(n1)OC[C@@H](OCc1ccc(-c3ccc(CNc4ccccc4)cc3)cc1)C2	12%

System: Mycobacterium tuberculosis
Assay: Antitubercular activity against Mycobacterium tuberculosis H37Rv infected in BALB/c mouse measured per mouse at 100 mg/kg, po daily for 5 days a week for 3 weeks
Type: functional
Conditions: not given

Compound	CFU
O=[N+]([O-])c1cn2c(n1)OC[C@@H](OCc1ccc(-c3ccc(OC(F)(F)F)cc3Cl)cc1)C2	390
O=[N+]([O-])c1cn2c(n1)OC[C@@H](OCc1ccc(-c3ccc(OC(F)(F)F)cc3F)cc1)C2	39
O=[N+]([O-])c1cn2c(n1)OC[C@@H](OCc1ccc(-c3ccc(Oc4ccccc4)cc3)cc1)C2	330000
O=[N+]([O-])c1cn2c(n1)OC[C@@H](OCc1ccc(-c3ccccc3OCCCO)cc1)C2	1100000
O=[N+]([O-])c1cn2c(n1)OC[C@@H](OCc1ccc(-c3ccc(Cl)c(C(F)(F)F)c3)cc1)C2	30
O=[N+]([O-])c1cn2c(n1)OC[C@@H](OCc1ccc(-c3ccc(OC(F)F)cc3)cc1)C2	1100
O=[N+]([O-])c1cn2c(n1)OC[C@@H](OCc1ccc(-c3ccc(CNc4ccccc4)cc3)cc1)C2	500000

System: not listed separately
Assay: Metabolic stability in pooled CD1 mouse liver microsomes assessed as compound remaining after 1 hr by LC-MS-MS
Type: ADME, Microsome
Conditions: read-out: Stability
In short: as §1

Compound	remaining at 1 h
O=[N+]([O-])c1cn2c(n1)OC[C@@H](OCc1ccc(-c3ccc(OC(F)(F)F)cc3Cl)cc1)C2	86%
O=[N+]([O-])c1cn2c(n1)OC[C@@H](OCc1ccc(-c3ccc(OC(F)(F)F)cc3F)cc1)C2	89%
O=[N+]([O-])c1cn2c(n1)OC[C@@H](OCc1ccc(-c3ccc(Oc4ccccc4)cc3)cc1)C2	48%
O=[N+]([O-])c1cn2c(n1)OC[C@@H](OCc1ccc(-c3ccccc3OCCCO)cc1)C2	21%
O=[N+]([O-])c1cn2c(n1)OC[C@@H](OCc1ccc(-c3ccc(Cl)c(C(F)(F)F)c3)cc1)C2	96%
O=[N+]([O-])c1cn2c(n1)OC[C@@H](OCc1ccc(-c3ccc(OC(F)F)cc3)cc1)C2	77%
O=[N+]([O-])c1cn2c(n1)OC[C@@H](OCc1ccc(-c3ccc(CNc4ccccc4)cc3)cc1)C2	52%

System: Mycobacterium tuberculosis
Assay: Antitubercular activity against Mycobacterium tuberculosis H37Rv in anaerobic condition after 7 days by low oxygen recovery assay
Type: functional
Conditions: 168 h

Compound	MIC
O=[N+]([O-])c1cn2c(n1)OC[C@@H](OCc1ccc(-c3ccc(OC(F)(F)F)cc3Cl)cc1)C2	0.78 µM (≈ 0.366 µg/mL)
O=[N+]([O-])c1cn2c(n1)OC[C@@H](OCc1ccc(-c3ccc(OC(F)(F)F)cc3F)cc1)C2	0.72 µM (≈ 0.326 µg/mL)
O=[N+]([O-])c1cn2c(n1)OC[C@@H](OCc1ccc(-c3ccc(Oc4ccccc4)cc3)cc1)C2	2.7 µM (≈ 1.2 µg/mL)
O=[N+]([O-])c1cn2c(n1)OC[C@@H](OCc1ccc(-c3ccccc3OCCCO)cc1)C2	2.7 µM (≈ 1.15 µg/mL)
O=[N+]([O-])c1cn2c(n1)OC[C@@H](OCc1ccc(-c3ccc(Cl)c(C(F)(F)F)c3)cc1)C2	1.9 µM (≈ 0.862 µg/mL)
O=[N+]([O-])c1cn2c(n1)OC[C@@H](OCc1ccc(-c3ccc(OC(F)F)cc3)cc1)C2	0.77 µM (≈ 0.321 µg/mL)
O=[N+]([O-])c1cn2c(n1)OC[C@@H](OCc1ccc(-c3ccc(CNc4ccccc4)cc3)cc1)C2	0.63 µM (≈ 0.288 µg/mL)

System: Mycobacterium tuberculosis
Assay: Antitubercular activity against Mycobacterium tuberculosis H37Rv in aerobic condition after 7 days by microplate alamar blue assay
Type: functional
Conditions: 168 h
In short: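 M. tuberculosis H37Rv, replicating culture; 8-day microplate assay with Alamar blue added on day 7 to read growth. […] Mean of at least two independent determinations ± SD.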

Compound	MIC
O=[N+]([O-])c1cn2c(n1)OC[C@@H](OCc1ccc(-c3ccc(OC(F)(F)F)cc3Cl)cc1)C2	0.04 µM (≈ 0.0188 µg/mL)
O=[N+]([O-])c1cn2c(n1)OC[C@@H](OCc1ccc(-c3ccc(OC(F)(F)F)cc3F)cc1)C2	0.045 µM (≈ 0.0204 µg/mL)
O=[N+]([O-])c1cn2c(n1)OC[C@@H](OCc1ccc(-c3ccc(Oc4ccccc4)cc3)cc1)C2	0.04 µM (≈ 0.0177 µg/mL)
O=[N+]([O-])c1cn2c(n1)OC[C@@H](OCc1ccc(-c3ccccc3OCCCO)cc1)C2	0.34 µM (≈ 0.145 µg/mL)
O=[N+]([O-])c1cn2c(n1)OC[C@@H](OCc1ccc(-c3ccc(Cl)c(C(F)(F)F)c3)cc1)C2	0.035 µM (≈ 0.0159 µg/mL)
O=[N+]([O-])c1cn2c(n1)OC[C@@H](OCc1ccc(-c3ccc(OC(F)F)cc3)cc1)C2	0.05 µM (≈ 0.0209 µg/mL)
O=[N+]([O-])c1cn2c(n1)OC[C@@H](OCc1ccc(-c3ccc(CNc4ccccc4)cc3)cc1)C2	0.06 µM (≈ 0.0274 µg/mL)
